Measured values taken from ChEMBL document CHEMBL5030534, “Discovery of Novel Anti-Breast-Cancer Inhibitors by Synergistically Antagonizing Microtubule Polymerization and Aryl Hydrocarbon Receptor Expression” (J Med Chem, 2021).
Calls of active or inactive are those of the source. The rule behind the calls is not given here.

How the values were obtained:
MCF7 [1] = experiment: Induction of apoptosis in human MCF7 cells assessed as necrotic cells at 1 nM measured after 24 hrs by Annexin V-FITC and PI staining based flow cytometry assay (reference value: 0.28%); format: functional
[2] = molecular target: T1, Aryl hydrocarbon receptor (Homo sapiens, UniProt P35869); experiment: Inhibition of AhR signalling in human MCF7 cells assessed as reduction in AhR level at 2 nM incubated for 24 hrs in presence of DMBA by Western blot analysis; format: cell-based; conditions: mcf7, 24 h, 0.002 µM
T1 sequence (P35869 whole entry): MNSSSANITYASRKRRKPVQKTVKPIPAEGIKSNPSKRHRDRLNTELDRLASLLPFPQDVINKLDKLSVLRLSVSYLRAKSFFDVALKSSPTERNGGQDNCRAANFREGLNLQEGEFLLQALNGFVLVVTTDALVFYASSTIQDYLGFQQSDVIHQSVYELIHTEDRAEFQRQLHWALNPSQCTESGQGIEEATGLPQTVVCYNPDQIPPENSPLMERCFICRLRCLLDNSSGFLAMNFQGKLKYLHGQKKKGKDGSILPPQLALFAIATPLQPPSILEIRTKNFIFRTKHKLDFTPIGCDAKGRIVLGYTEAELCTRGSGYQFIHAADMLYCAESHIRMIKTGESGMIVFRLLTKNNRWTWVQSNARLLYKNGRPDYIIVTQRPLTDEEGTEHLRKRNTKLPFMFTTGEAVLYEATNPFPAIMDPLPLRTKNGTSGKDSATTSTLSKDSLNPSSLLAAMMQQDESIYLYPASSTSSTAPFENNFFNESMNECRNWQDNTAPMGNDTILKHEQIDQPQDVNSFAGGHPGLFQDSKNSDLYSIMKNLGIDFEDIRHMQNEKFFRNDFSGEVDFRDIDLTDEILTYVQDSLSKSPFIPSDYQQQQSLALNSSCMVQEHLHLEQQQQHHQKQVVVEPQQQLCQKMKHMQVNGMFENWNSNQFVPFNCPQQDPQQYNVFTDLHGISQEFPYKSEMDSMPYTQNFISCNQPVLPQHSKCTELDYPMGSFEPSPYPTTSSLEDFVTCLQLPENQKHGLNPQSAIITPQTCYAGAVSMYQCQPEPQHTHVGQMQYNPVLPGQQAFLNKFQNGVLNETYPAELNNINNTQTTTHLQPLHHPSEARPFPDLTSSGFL
How it was run: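 MCF-7 treated with DMBA (400 nM), DMBA plus 2 nM, or 2 nM alone. AhR measured by Western blot relative to loading control; n = 3.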

MCF7 [3] = experiment: Induction of ROS generation in human MCF7 cells at 2 nM measured after 24 hrs in presence of N-acetylcysteine by DCFH-DA staining based flow cytometric analysis; format: functional
How it was run: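 MCF-7 seeded 4 × 10⁵ per well for 24 h, then DMSO or 0.5, 1, 2 nM for 24 h. Loaded with DCFH-DA for 30 min in the dark, resuspended in serum-free medium, DCF fluorescence measured by flow cytometry. For scavenger condition, 2.5 mM N-acetyl-L-cysteine pretreatment, then 2 nM for 24 h. Three runs.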

Tubulin (Homo sapiens) [4] = molecular target: T2, Tubulin (Homo sapiens) (UniProt P68371+Q9H4B7+P0DPH7+P68366+Q13509+Q71U36+P04350+Q3ZCM7+P07437+P68363+Q9BQE3+Q6PEY2+Q13885+Q9BVA1+Q9BUF5); experiment: Induction of microtubule damage in human MCF7 cells incubated for 48 hrs by DAPI staining based immunofluorescence assay; format: cell-based; conditions: dose 0.5-4 nM
How it was run: (§1)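 Blocked with goat serum for 20 min, probed with anti-β-tubulin for 2 h, fluorescent secondary antibody and DAPI nuclear stain, imaged by laser confocal microscopy.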

MCF7 [5] = experiment: Induction of apoptosis in human MCF7 cells assessed as viable cells at 0.5 nM measured after 24 hrs by Annexin V-FITC and PI staining based flow cytometry assay (reference value: 96.8%); format: functional; conditions: read-out: Activity
Tubulin (Homo sapiens) [6] = molecular target: T2, Tubulin (Homo sapiens); experiment: Induction of microtubule damage in human MCF7 cells at 0.5 nM incubated for 48 hrs by DAPI staining based immunofluorescence assay; format: cell-based; how it was run: as §1
MCF7 [7] = experiment: Induction of apoptosis in human MCF7 cells assessed as necrotic cells at 2 nM measured after 24 hrs by Annexin V-FITC and PI staining based flow cytometry assay (reference value: 0.9%); format: functional
MCF7 [8] = experiment: Induction of apoptosis in human MCF7 cells assessed as late apoptotic cells at 2 nM measured after 24 hrs by Annexin V-FITC and PI staining based flow cytometry assay (reference value: 1.5%); format: functional
MCF7 [9] = experiment: Induction of apoptosis in human MCF7 cells assessed as early apoptotic cells at 1 nM measured after 24 hrs by Annexin V-FITC and PI staining based flow cytometry assay (reference value: 0.90%); format: functional
MCF7 [10] = experiment: Cell migration rate in human MCF7 cells at 2 nM incubated for 24 hrs by inverted fluorescence microscopic method (reference value: 11.51%); conditions: MCF7, 24 h
MCF7 [11] = experiment: Inhibition of AhR signalling in human MCF7 cells assessed as reduction in AhR level incubated for 24 hrs by Western blot analysis; format: functional, cell-based; conditions: dose 1-4 nM
How it was run: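 MCF-7 cells seeded 4 × 10⁵ per well, grown 24 h, then exposed to DMSO or 1, 2, 4 nM for 24 h; BAY 2416964 served as AhR antagonist reference. Lysates adjusted to 3 mg/mL protein by BCA, resolved on 4−20% SDS-PAGE, immunoblotted; AhR and CYP1A1 bands normalized to GAPDH. Three independent runs.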

MCF7 [12] = experiment: Cell cycle arrest in human MCF7 cells assessed as increase in Cyclin B1 protein expression; conditions: dose 1-4 nM
MCF7 [13] = experiment: Cell cycle arrest in human MCF7 cells assessed as decrease in Cdc25c protein expression; format: functional, cell-based; conditions: dose 1-4 nM
How it was run: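 MCF-7 seeded 4 × 10⁵ per well for 24 h, then DMSO or compound at 1, 2, 4 nM for 24 h. Lysates protein-normalized to 3 mg/mL by BCA, resolved on 4–20% SDS-PAGE and immunoblotted. Bands quantified relative to β-actin (cell-cycle proteins) or GAPDH (apoptosis proteins); n = 3.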

MCF7 [14] = experiment: Induction of apoptosis in human MCF7 cells assessed as early apoptotic cells at 2 nM measured after 24 hrs by Annexin V-FITC and PI staining based flow cytometry assay (reference value: 0.90%); format: functional
MCF7 [15] = experiment: Induction of apoptosis in human MCF7 cells assessed as viable cells at 2 nM measured after 24 hrs in presence of DMBA by Annexin V-FITC and PI staining based flow cytometry assay (reference value: 96.5%); format: functional; conditions: read-out: Activity
[16] = Toxicity in BALB/c mouse xenografted with human MCF7 cells assessed as change in body weight at 0.5 to 1 mg/kg, iv administered every 2 days for 21 days; format: organism-based; conditions: in vivo, 504 h, dose 0.5-1 mg/kg, time 21 day
How it was run: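 Nude mice given 6 × 10⁶ MCF-7 cells subcutaneously on right flank; after 7 days randomized, eight per group. iv dosing every 2 days at 0.5 or 1 mg/kg; vehicle 10% DMSO/5% Tween 80/85% saline; paclitaxel 10 mg/kg and CA-4 20 mg/kg references. Body weight every 2 days; killed after 21 days; organs fixed, paraffin-sectioned, H&E stained.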

Structure (SMILES): Cc1nc(N(C)c2ccc3c(c2)cc(C)n3C)c2ccccc2n1
- Activity (MCF7 [1]): 3.27%
- inhibition (INH) [2]: Active
- Activity (MCF7 [3]): 24.7%
- Activity (Tubulin (Homo sapiens) [4]): Dose-Dependent Effect
- viability at 0.0005 µM (MCF7 [5]): 95%
- Activity (Tubulin (Homo sapiens) [6]): inactive
- Activity (MCF7 [7]): 8.3%
- Activity (MCF7 [8]): 44.7%
- Activity (MCF7 [9]): 6.63%
- Migration rate at 0.002 µM (MCF7 [10]): 3.78%
- inhibition (MCF7 [11]): Dose-Dependent Effect
- Activity (MCF7 [12]): Dose-Dependent Effect
- Activity (MCF7 [13]): Dose-Dependent Effect
- Activity (MCF7 [14]): 12.1%
- viability at 0.002 µM (MCF7 [15]): 67.5%
- Activity [16]: Non-Toxic
